# Most compounds without a hit are left out; they make up all but 5.8% or so of the library.
# T cruzi growth-1: inhibitors of T. cruzi proliferation; inhibition, % at 8.34 µM; 5.9% of 77,000 active; T. cruzi beta-gal in NIH3T3, GalScreen luminescence, 90 h; AID 624255;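 active = mean inhibition above about 93%, with at least 55% of replicates each passing it, limit read from the data, passing the limit was not always enough; inconclusive = only one of those two conditions holds; inactive = neither condition holds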
# IDH1 mut inh: IDH1 R132H (human) inhibition. IDH1 R132H reductase, diaphorase/resazurin fluorescence, 60 min. AID 624101. 0.18% of 70,000 active. O75874. inhibition, % at 10 µM; in the data active = inhibition above about 34%; inconclusive = no clear call, values can overlap the other calls; inactive = below about 11%;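 note: 0% = DMSO and 100% = no enzyme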
# GASC1 inh: inhibitors of human demethylase GASC-1 KDM4C | inhibition, % at 12.5 µM | Q9H3R0 | 0.15% of 96,000 active | GST-KDM4C 2-372, H3K9me3 peptide, LANCE TR-FRET | AID 720574;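 active = mean replicate inhibition above about 25%, with at least 55% of replicates also reaching it, limit read from the data, passing the limit was not always enough; inconclusive = only one of those two conditions met; inactive = neither condition met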
# Target sequence (Q9H3R0 2-372 limits assumed): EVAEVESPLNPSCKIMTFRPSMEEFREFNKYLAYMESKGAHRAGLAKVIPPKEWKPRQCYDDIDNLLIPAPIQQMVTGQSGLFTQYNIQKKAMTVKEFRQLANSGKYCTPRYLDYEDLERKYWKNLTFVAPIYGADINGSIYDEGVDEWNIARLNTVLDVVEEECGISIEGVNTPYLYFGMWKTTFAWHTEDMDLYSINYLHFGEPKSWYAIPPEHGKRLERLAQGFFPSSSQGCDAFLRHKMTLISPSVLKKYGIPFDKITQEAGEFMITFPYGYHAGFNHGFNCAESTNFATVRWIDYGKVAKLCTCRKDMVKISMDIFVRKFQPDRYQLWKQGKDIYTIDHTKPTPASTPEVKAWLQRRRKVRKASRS
#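 System: N-terminal GST-fused human GASC-1 (KDM4C) fragment, residues 2-372; amount: enzyme final amount 10 nM; incubation: reaction 30 min RT, detection step 1 h RT; medium: HEPES buffer, pH 7.5, plus ascorbate; technique: LANCE TR-FRET, Eu antibody, ULight-streptavidin, EDTA, ex 340 nm, em 618/671 nm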
# Pf Dd2 inh: P. falciparum Dd2 growth inhibition. SYBR Green, 72 h; active compounds read low. activity change, % at 10 µM. 2.3% of 94,000 active; in the data active = activity change below about -80%; inconclusive = no clear call, values can overlap the other calls
# T cruzi growth-2: Trypanosoma cruzi proliferation inhibition. shares compounds with T cruzi growth-1. 72% of 5,600 active. inhibition, % at 8.35 µM. T. cruzi beta-gal in NIH3T3, GalScreen luminescence, 90 h;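 active = mean replicate inhibition above about 95% and at least 55% of replicates individually reaching it, limit read from the data; inconclusive = only one of the two criteria is met; inactive = neither criterion is met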
# T cruzi growth-3: Trypanosoma cruzi proliferation inhibition. T. cruzi beta-gal in NIH3T3, GalScreen luminescence, 90 h. 21% of 5,600 active. shares compounds with T cruzi growth-1. inhibition, % at 2.09 µM;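 active = mean inhibition above about 95%, with at least 55% of replicates also reaching it, limit read from the data; inconclusive = meets just one of the two conditions; inactive = meets neither condition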;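 note: plate controls were neutral control median for no effect and positive control median for full effect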
# 3T3 cytotox: kills mouse NIH/3T3 fibroblasts. 14% of 5,600 active. NIH/3T3 viability, CellTiter-Glo ATP luminescence, 90 h. cytotoxicity (signal decrease), % at 8.35 µM. shares compounds with T cruzi growth-1;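 active = mean signal decrease across replicates above about 35% based on untreated-well scatter, with enough replicates individually passing, limit read from the data; inconclusive = no rule stated though some were filed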;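 note: 0% = median of neutral control wells and 100% = median of positive control wells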
# 3T3 cytotox 2: cytotoxicity in mouse NIH/3T3 fibroblasts | 56% of 5,600 active | shares compounds with T cruzi growth-1 | NIH/3T3 viability, CellTiter-Glo ATP luminescence, 90 h | inhibition, % at 24.9 µM;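 active = mean loss of cell viability signal at or above a set limit, and enough replicates individually reaching it; inconclusive = meets only the mean limit or only the replicate share; inactive = meets neither condition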;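 note: 0% = median of neutral control wells and 100% = median of positive control wells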
# The depositor's hits bear a star; ? = inconclusive; . = not tested or not shown.
SMILES,T cruzi growth-1,IDH1 mut inh,GASC1 inh,Pf Dd2 inh,T cruzi growth-2,T cruzi growth-3,3T3 cytotox,3T3 cytotox 2
O=C(C[C@H]1CC[C@@H]2[C@H](COC[C@@H](O)CN2S(=O)(=O)c2cccc(F)c2)O1)Nc1ccc(-c2ccccc2)cc1,96*,.,-2,-32,103*,60,50*,101*
C[C@@H]1CN([C@@H](C)CO)C(=O)c2cc(/C=C/c3ccccc3)cnc2O[C@H]1CN(C)C(=O)Cc1ccccn1,101*,0,-3,-21,103*,99*,14,46*
COCc1cn(CC[C@H]2CC[C@@H](NC(=O)CCN3CCCCC3)[C@H](CO)O2)nn1,-55,0,3,17,.,.,.,.
C[C@@H]1CN([C@H](C)CO)C(=O)c2ccccc2-c2ccccc2CO[C@@H]1CN(C)C(=O)Nc1ccnc(N2CCOCC2)c1,?,0,2,-15,89,33,-2,7
CCCC#Cc1ccc([C@H]2[C@H]3CN(S(=O)(=O)c4ccccc4F)CCCCN3[C@H]2CO)cc1,?,.,1,-10,111*,77,23,105*
COc1ccc(S(=O)(=O)N(C)C[C@H]2Oc3cc(C4=CCCC4)ccc3S(=O)(=O)N([C@@H](C)CO)C[C@@H]2C)cc1,57,0,-1,-59,.,.,.,.
C[C@@H]1CN([C@@H](C)CO)C(=O)c2cccc(NC(=O)Nc3ccc(C(F)(F)F)cc3)c2O[C@H]1CN(C)Cc1ccc(Oc2ccccc2)cc1,126*,-1,0,12,109*,102*,-1,99*
Cc1ccc(S(=O)(=O)N(C)C[C@@H]2OCCCC[C@@H](C)Oc3ccc(NC(=O)Nc4ccc(F)cc4)cc3C(=O)N([C@@H](C)CO)C[C@@H]2C)cc1,107*,1,1,-85*,111*,105*,1,47*
Cc1ccc(-c2ccc3c(c2)O[C@@H](CN(C)C(=O)Nc2ccc(F)cc2)[C@H](C)CN([C@H](C)CO)S3(=O)=O)cc1,64,-1,0,-62,.,.,.,.
O=C(O)[C@H]1[C@H](CO)[C@H]2Cn3c(ccc(/C=C/c4ccccc4)c3=O)[C@H]2N1C(=O)c1cnccn1,7,.,-3,.,.,.,.,.
COC(=O)N(C)C[C@H]1OCc2cn(nn2)CCCC(=O)N([C@@H](C)CO)C[C@H]1C,?,-2,1,-6,25,4,21,?
COc1cc(C(=O)NC(=S)Nc2cccc(-c3nc4ncccc4o3)c2C)cc(OC)c1OC,.,0,.,.,.,.,.,.
COCC(=O)N(C)C[C@H]1Oc2cc(C#Cc3ccccc3)ccc2S(=O)(=O)N([C@@H](C)CO)C[C@@H]1C,25,5,-1,-76,.,.,.,.
COc1ccc(CN(C)C[C@@H]2Oc3c(NC(=O)c4ccncc4)cccc3C(=O)N([C@H](C)CO)C[C@H]2C)cc1,.,2,.,.,.,.,.,.
COc1ccc(-c2ccc([C@@H]3[C@H]4CN(C(=O)c5ccc6c(c5)OCO6)CCCCN4[C@H]3CO)cc2)cc1,112*,.,0,-46,101*,82,23,104*
C[C@@H](O)C#Cc1ccc([C@H]2[C@@H](CO)N3CCCCN(S(=O)(=O)Cc4ccccc4)C[C@H]23)cc1,45,.,-1,-16,.,.,.,.
COc1ccc(NC(=O)Nc2ccc3c(c2)C(=O)N([C@@H](C)CO)C[C@H](C)[C@@H](CN(C)S(=O)(=O)c2ccc(OC)cc2)OCCCC[C@H](C)O3)cc1,?,.,0,-61,108*,23,18,3
O=C(C[C@H]1CC[C@H]2[C@@H](COC[C@@H](O)CN2S(=O)(=O)c2cccc(F)c2)O1)Nc1ccc(-c2ccccc2)cc1,74,.,-1,-15,.,.,.,.
OC[C@H]1[C@H](c2ccc(-c3cccnc3)cc2)[C@@H]2CN(Cc3ccccn3)CCCCN12,?,.,1,-13,106*,68,-9,-3
O=C(c1ccc(F)cc1)N1CCCCN2[C@@H](CO)[C@H](c3ccc(C#CC4(O)CCCC4)cc3)[C@@H]2C1,62,.,2,-3,.,.,.,.
COC(=O)c1sc(N2C(=O)C(=O)C(C(=O)c3ccc(OC)c(C)c3)C2c2ccco2)nc1C (configuration not stated),.,0,.,.,.,.,.,.
COc1ccc(OC(=O)N(C)C[C@@H]2OCc3cn(nn3)CCCC(=O)N([C@H](C)CO)C[C@@H]2C)cc1,113*,0,-1,15,42,-17,5,4
COc1ccc(S(=O)(=O)Nc2ccc3c(c2)C(=O)N([C@@H](C)CO)C[C@H](C)[C@H](CN(C)C(=O)NC(C)C)O3)cc1,109*,1,2,3,-5,-16,1,-10
O=C(NCc1ccc(F)cc1)[C@@H]1[C@@H](CO)[C@@H]2Cn3c(cccc3=O)[C@@H]2N1CCC(F)(F)F,143*,.,1,.,-1,-5,0,1

# Compound activity deposited in PubChem BioAssay by Broad Institute.
